Measurements as given in the RNAGym collection of RNA variant scans (doi:10.1126/science.aae0568).
Variants at the floor of the assay were thinned out.

B1: tRNA (parent)
chain: GUUCCGUUGGCGUAAUGGUAACGCGUCUCCCUCCUAAGGAGAAGACUGCGGGUUCGAGUCCCGUACGGAACG

Variants of: B1
Assay: yeast fitness relative to wild type (ratio to wild type); higher = fitter; tRNA-Arg(CCU), competitive growth, 37 C, YPD
In short: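 Variants of the tRNA-Arg(CCU) gene were chemically synthesised with a 3% per-site mutation rate across 69 sites and placed at the native genomic locus in Saccharomyces cerevisiae. Six parallel replicates of the pooled strains were competed in YPD at 37°C for 24 hours, and gene amplicons from the start and end populations were read by 100-nucleotide paired-end sequencing. Darwinian fitness relative to wild type was derived from changes in genotype frequencies. Genotypes required ≥ 100 starting reads, and estimates < 0.5 were set to 0.5.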

Variant | yeast fitness
G18A A36U C61A | ≤ 0.5
G17C U53G A70U | 0.564
G18A C46U U59C G68A | 0.53
G18A A20U A36U A65C | 0.706
G18A A70U | 0.956
G18A C24U U47G | ≤ 0.5
G18A C31U A70U | 0.656
G18A C31U A70G | 0.726
G17C G51A A65C | ≤ 0.5
G17C C22G C30U G41C C46U | 0.708
G17C C29G A43G | ≤ 0.5
G17C C31A C60A A65U | 0.532
G17C G58C | 0.528
G17A U32A G67C | 0.6
G17C G25C | 0.658
G17C G23U U28A C31G | 0.655
G17C C24A U47A C66U A69U | ≤ 0.5
G18A C46G | 0.749
G18A C46U | 0.749
G18A C46A | 0.692
G17C U53A G56A A57C A65C | ≤ 0.5
G17A C33G A40U G51C | ≤ 0.5
G18A A69C | 0.926
G18A A42G | 0.692

Variant | yeast fitness
G18A C27U A37G A70C | ≤ 0.5
G17C C22U C30U A37U | ≤ 0.5
G18A A20U A36U C62U | ≤ 0.5
G17C G25A U32A A43G A57U | 0.546
G17C C61U C62U C66A | 0.593
G17C U32C A42U | 0.559
G17A C33G C66U | ≤ 0.5
G17U U19G A37G C66U A69U | 0.561
G17A C33G A36G G63A | ≤ 0.5
G18A C22U | 0.636
G17C A20C G52C | ≤ 0.5
G17A C33A A37U A57G | ≤ 0.5
G17A U19C | 0.95
G17C U19C A20G G68U | ≤ 0.5
G17C A37G C55U | ≤ 0.5
G17C C27U G67C | ≤ 0.5
G17A G25C A65C | 0.611
G17A G41A | 0.665
G17C G67C | 0.723
G17A G41C A43G G58C | ≤ 0.5
G17C A20C C34A U47A A57U | ≤ 0.5
G17C U35A | ≤ 0.5
G18A C34G C55G A65U | ≤ 0.5
G17A C31U A42C | 0.582

Variant | yeast fitness
G17A U19A G23A C31U C34A G48C C62U | ≤ 0.5
G18A A20U C22U U28A C33U G44C | 0.524
G18A A20G U35C G58A C60G | 0.558
G17C G44A A45C | ≤ 0.5
G17C G39C | 0.59
G18A C30G G41C | ≤ 0.5
G17C U19C C24A U32C | ≤ 0.5
G18A C31G G41A G52C C60U C62G C66G | ≤ 0.5
G17A C55U C62U | ≤ 0.5
G17C C24G U28A C30U | 0.646
G17A G48C C62A | 0.549
G17C U32A C46A A69U | ≤ 0.5
G17C C34A A42U A43C | ≤ 0.5
G17C C27U U53G | ≤ 0.5
G18A A21C C30U C34A | ≤ 0.5
G17A U64C | 0.878
G17C A70C | 0.751
G17C A70G | 0.616
G17C A70U | 0.713
G17C U26C C46U A65U | 0.558
G17A U54A | 0.566
G17A U28C A42C C62U A70U | ≤ 0.5
G17C C27G C29A | ≤ 0.5
G17A C55G | ≤ 0.5

Variant | yeast fitness
G17A C55A | 0.547
G17C C24A | 0.56
G17C C24U | 0.607
G17C G41A G56C | 0.619
G17A U32C A40G A70G | ≤ 0.5
G18A C24A | 0.564
G17C C55U | 0.598
G17C C55A | ≤ 0.5
G17C C55G | 0.616
G17A C31G G48A | ≤ 0.5
G17C A21C U28C C60A A65G | ≤ 0.5
G17C G39C G63A | ≤ 0.5
G18A A20U C49G U54A G68U A69U | ≤ 0.5
G18A C46U G50U C60G A70G | ≤ 0.5
G18A C22U A40C G68C | ≤ 0.5
G17C C33A C55A | 0.672
G17C C29G G39A | ≤ 0.5
G17C G23C A43U C49A C66U A70U | 0.603
G18A C30A U32A U35G G67A | ≤ 0.5
G17A C34A A57U | ≤ 0.5
G17A C30A C66U A70G | ≤ 0.5
G17A U28G A42G G68U | ≤ 0.5
G17C G51A G63C A69U | ≤ 0.5
G17C G50A | 0.616

Variant | yeast fitness
G17A C34U C46G A65U | ≤ 0.5
G17A C31U A70C | 0.658
G18A C49U U54C | 0.539
G18A A43G A65C | 0.595
G17A C30U A42C | ≤ 0.5
G17C A21G A40C G44C C61A | 0.622
G17A C34A G52U | ≤ 0.5
G17C A20G C46A C60U | ≤ 0.5
G17A C31U G52A | ≤ 0.5
G17C C29G A65C | 0.629
G18A C31G C34A U47C | ≤ 0.5
G17A G56C G58C G68A | ≤ 0.5
G17C G63C | ≤ 0.5
G17C G39A G52A | ≤ 0.5
G18A C33U C46G | 0.634
G18A C30A U32A U35G | ≤ 0.5
G17C U47G C66U G67A A69U | ≤ 0.5
G17C C24A U47A | ≤ 0.5
G17C C22G | 0.619
G17C G52C U64A | ≤ 0.5
G18A A43C C66G | 0.505
G17C A42C G68A | ≤ 0.5
G17A C31U | 0.74
G18A C34U C60U | ≤ 0.5

Variant | yeast fitness
G18A A45C C55U C61G | ≤ 0.5
G17C C22U C60G | 0.719
G18A C31G A70U | 0.687
G17C C33U A37C | ≤ 0.5
G17A G56C G58C G63A | ≤ 0.5
G17A C31A G48C | ≤ 0.5
G17C A43U G48A C66G | ≤ 0.5
G17C C22U C49G | ≤ 0.5
G17A C34A C49U G52U | ≤ 0.5
G18A A21C G39A C55U C60G A69U | 0.523
G17A C33U A43U A57G G67U | ≤ 0.5
G17C A36G C49U C66U A69C | 0.598
G17A G58A | 0.794
G18A C49A A65U | 0.558
G18A C46A G63C | 0.604
G17A C62U A69U | 0.587
G17C A69U | 0.624
G17C A69C | 0.658
G17C A57G G67A | 0.56
G17C C66U | 0.705
G17A G39C G56C | ≤ 0.5
G17C U28A C34G G38A U59A | ≤ 0.5
G17A U32C A40G | 0.573
G17C A37C A40C C61U G68A | ≤ 0.5

Variant | yeast fitness
G17C U28A C30A C31A | 0.623
G18A C49U | 0.892
G17A C31G G68A | ≤ 0.5
G18A C30U A40U G44C | ≤ 0.5
G17A U47C A57G A69U | ≤ 0.5
G18A C34U G48A A65C | ≤ 0.5
G17A C61U C66U | 0.599
G18A C31U G41A | 0.647
G17A U19A C30U G67A | ≤ 0.5
G18A A20G U26G G50C G63C | ≤ 0.5
G17C C24U G41A | ≤ 0.5
G17U C24U | 0.84
G17C A42C C55U | ≤ 0.5
G17C U19A C24G U26A C34U | ≤ 0.5
G17C C29A A57U | ≤ 0.5
G17C G63C C66U | ≤ 0.5
G18A C30U C55A | 0.592
G18A C55G | 0.554
G18A C30U U47G | ≤ 0.5
G17C A20U C33G A70U | ≤ 0.5
G17A G56A C66U | 0.678
G17A G23C C33G C46A C66A | ≤ 0.5
G18A A36U | 0.66
